Molecules are shown by their SMILES. pIC50: −log10 of the molar value. Activity calls are given as the source filed them. The rule behind the calls is not given here.

This is an account of results in ChEMBL document CHEMBL4765233, “From Lead to Drug Candidate: Optimization of 3-(Phenylethynyl)-1H-pyrazolo[3,4-d]pyrimidin-4-amine Derivatives as Agents for the Treatment of Triple Negative Breast Cancer” (J Med Chem, 2016).

The subject of data set [1] is Mus musculus. Briefly: Reduction in CD31 expression in tumor tissue of SCID mouse xenografted with human MDA-MB-231 cells at 40 mg/kg, po QD for 21 days by immunohistochemical analysis. It counts as functional, organism-based. The settings on record: dose 40.0 mg/kg/day, time 21.0 day. The method in brief: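 SCID mice carried subcutaneous MDA-MB-231 xenografts (5 × 10^6 cells in 100 μL). Oral dosing in water with 25% PEG400 and 5% DMSO began at 150–200 mm3. Tumours were removed at the end of study, formalin-fixed and paraffin-embedded, then immunostained.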

In data set [2] the test system is MDA-MB-231. Briefly: Antitumor activity against human MDA-MB-231 cells xenografted in SCID mouse assessed as tumor growth inhibition at 40 mg/kg, po qd for 21 days and measured every 3 days. It counts as functional. The settings on record: MDA-MB-231, po, 504 h, time 21 day. A digest of the protocol:
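SCID mice (5−6 weeks) injected subcutaneously with 100 μL of cells at 5 × 10^7/mL. At 150−200 mm3 mice randomized, 6 per group. Oral compounds given in water with 25% PEG400 plus 5% DMSO; paclitaxel given 10 mg/kg/week iv. Tumor volume a×b²/2 and body weight measured every 3 days. Inhibition rate (c−d)/c×100% against vehicle control.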
(In general: A xenograft is tissue or cells of one species grown in another, often human tumour cells in immunodeficient mice.)

For data set [3], the system named is MDA-MB-231. The experiment in a line: Induction of apoptosis in human MDA-MB-231 cells assessed as late apoptotic cells at 0.1 uM incubated for 24 hrs by annexin V-FITC and propidium iodide staining based flow cytometry analysis (reference value: 0.85 %). It counts as functional. On the technique in general: Flow cytometry measures light scatter and fluorescence of single cells or particles in a stream.

For data set [4], the system named is MDA-MB-231. Briefly: Inhibition of colony formation in human MDA-MB-231 cells at >0.1 uM treated for 12 days by crystal violet staining based visual analysis. It counts as functional. The settings on record: dose microM >0.1; time 12 day. The method in brief:
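MDA-MB-231 cells seeded at 5000 per well in six-well plates and treated the next day, with drug-containing medium replaced every 4 days. After 12 days, colonies fixed with methanol and stained with crystal violet, then photographed.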

Data set [5] relates to MDA-MB-231. The experiment in a line: Induction of apoptosis in human MDA-MB-231 cells assessed as late apoptotic cells at 0.01 uM incubated for 24 hrs by annexin V-FITC and propidium iodide staining based flow cytometry analysis (reference value: 0.85 %). It counts as functional.
Data set [6] relates to MDA-MB-231. The experiment in a line: Induction of apoptosis in human MDA-MB-231 cells assessed as early apoptotic cells at 0.03 uM incubated for 24 hrs by annexin V-FITC and propidium iodide staining based flow cytometry analysis (reference value: 2 %). It counts as functional.
Data set [7] has as its system Mus musculus. The experiment in a line: In vivo inhibition of MEK in SCID mouse xenografted with human MDA-MB-231 cells assessed as reduction in phosphorylation of MEK in tumor tissue at 40 mg/kg, po QD for 21 days by immunohistochemical analysis. It counts as functional, organism-based. The settings on record: dose 40.0 mg/kg/day, time 21.0 day. A digest of the protocol: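 Tumors taken from xenografted SCID mice dosed orally at 40 mg/kg/q.d. or given control; mice euthanized at set times. Tumors formalin-fixed and paraffin-embedded, stained by immunohistochemistry for phospho-proteins, and imaged by light microscopy.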

Data set [8] is described as follows: AUC (0 to infinity) in Sprague-Dawley rat at 10 mg/kg, po administered via gavage by LC-MS analysis. It counts as ADME, organism-based. Details: time infinity, route oral, dose 10 mg/kg. Conditions: in vivo.
Data set [9] deals with MDA-MB-231. Briefly: Induction of apoptosis in human MDA-MB-231 cells incubated for 24 hrs by annexin V-FITC and propidium iodide staining based flow cytometry analysis. It counts as functional, cell-based. Conditions: dose 0.01-0.1 µM. A digest of the protocol:
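MDA-MB-231 cells (2 × 10^5) plated in six-well plates, treated with vehicle or compound at various concentrations for 24 h at 37 °C. Harvested, washed with ice-cold PBS, stained with Annexin V-FITC/PI and analysed by flow cytometry.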

The target in data set [10] is Proto-oncogene tyrosine-protein kinase Src (Homo sapiens) (UniProt P12931). Briefly: Inhibition of Src in human MDA-MB-231 cells assessed as inhibition of FAK phosphorylation at 0.1 to 0.3 uM incubated for 20 hrs by Western blot analysis. It is filed as cell-based. Conditions: dose 0.1-0.3 µM. The method in brief: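 MDA-MB-231 cells treated with a series of concentrations for 20 h at 37 °C. Cells washed with ice-cold saline and lysed in RIPA buffer with protease cocktail. Lysates cleared at 12000 rpm for 10 min at 4 °C and protein quantified by Bradford. Equal protein separated by SDS-PAGE, transferred to PVDF and probed with antibodies.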
In general terms: A western blot detects proteins with antibodies after separation by electrophoresis.

Data set [11] relates to Ramos. Briefly: Antiproliferative activity against human Ramos cells assessed as reduction in cell viability incubated for 72 hrs by MTT assay. It is filed as functional, cell-based. The method in brief: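 MTT viability assay. ATCC cell lines were grown in designated medium with 10% FBS at 37 °C, 5% CO2. Cells seeded at 1500−30000 per well and incubated 24 h, then exposed to compound (0−10 μg/mL) for 72 h. MTT added for 2−4 h. Formazan dissolved in DMSO (adherent) or acidified SDS overnight (suspension), absorbance read at 570 nm. Triplicates; IC50 calculated.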

Sequence of Proto-oncogene tyrosine-protein kinase Src (Homo sapiens) (P12931 2-536 limits assumed): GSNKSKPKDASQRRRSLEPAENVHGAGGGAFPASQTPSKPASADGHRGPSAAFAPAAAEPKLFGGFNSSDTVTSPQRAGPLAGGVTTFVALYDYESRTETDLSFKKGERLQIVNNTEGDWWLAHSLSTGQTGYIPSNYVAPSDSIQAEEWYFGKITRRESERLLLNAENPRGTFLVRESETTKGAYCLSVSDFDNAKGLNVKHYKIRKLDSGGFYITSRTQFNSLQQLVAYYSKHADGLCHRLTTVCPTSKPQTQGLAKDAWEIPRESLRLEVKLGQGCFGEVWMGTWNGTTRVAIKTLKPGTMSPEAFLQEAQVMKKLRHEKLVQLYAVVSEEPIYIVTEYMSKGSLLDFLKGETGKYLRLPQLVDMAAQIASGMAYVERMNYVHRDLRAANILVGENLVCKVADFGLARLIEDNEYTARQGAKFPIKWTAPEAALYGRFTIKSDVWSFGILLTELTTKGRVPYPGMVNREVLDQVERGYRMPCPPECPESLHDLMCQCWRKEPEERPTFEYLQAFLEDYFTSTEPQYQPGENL

Consider `Cc1ccc(NC(=O)c2ccc(C)c(C(F)(F)F)c2)cc1C#Cc1nn([C@H]2CC[C@H](O)CC2)c2ncnc(N)c12`, for which the inhibition entry in data set [1], in [7] and in [10] was “Active” in each case. For the same compound, in data set [2], the inhibition in vivo at 40 mg/kg/day came to 100%. The Activity was 17.35% in [3], 3.23% in [5], 8.02% in [6] and “Dose-dependent effect” in data set [9]. Moreover, in data set [4], the “inhibition (INH)” value came to 100%. The compound also had an area under the curve AUC(0-inf) in data set [8] of 2950 ng·h/mL. The negative-log IC50 (pIC50) in data set [11] is 5.00.

A word on the inhibition in vivo: it is how much of the control response was suppressed. In general, AUC(0-inf) refers to the area under the concentration-time curve extrapolated to infinity. Low readings indicate low exposure, high ones high exposure. As usually defined, the pIC50 is −log10 of the IC50, conventionally taken in molar units.
